Laboratory results from PMC5080318 (Cancer Chemotherapy and Pharmacology, 2016).
Where two headings read alike, the source gives them in different places. Marks after values point to notes of the source that are not given here.

Experiments:
[1] = test system: solid tumors and hematological malignancies; conditions: cited from earlier work; for antitumor activity: phase I trials, solid tumors and hematological malignancies
[2] = test system: acute myeloid leukemia (AML); conditions: cited from earlier work; for complete response rate / febrile neutropenia / stomatitis: randomized phase II trial, elderly patients with AML
[3] = test system: patients with advanced solid tumors; conditions: cited from earlier work
[4] = test system: patients with advanced solid tumors; assay: phase I dose escalation: DLT and MTD; type: in vivo
[5] = phase I pharmacokinetics, plasma and urine; type: in vivo, human; conditions: for mean terminal half-life: range over doses
[6] = test system: caspase-cleaved cytokeratin-18 (CK-18); assay: plasma caspase-cleaved CK-18; type: in vivo, human; conditions: both schedules
Outline: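 Plasma was drawn pre-dose and at 48, 72 and 120 h after the first two 24-h IV infusions in each schedule: Days 1 and 15 of a 4-week cycle, or Day 1 of a 3-week cycle. Further samples were taken pre-dose and at 120 h post-dose up to Cycle 6. Caspase-cleaved CK-18 was quantified by validated ELISA.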

advanced solid tumors = assay: antitumor activity; type: in vivo, human
[7] = test system: patients with advanced solid tumors; conditions: in vivo
[8] = test system: phosphorylated histone H3 (pHH3); conditions: in vitro; cited from earlier work
tumor cell lines = conditions: 48 h following treatment; cited from earlier work
[9] = test system: xenograft models of human non-small cell lung cancer, colon carcinoma, and pancreas carcinoma; conditions: cited from earlier work
[10] = test system: HCT 116 colorectal cancer model; conditions: preclinical models; ref Boehringer Ingelheim; data on file; cited from earlier work
[11] = test system: alpha-1-acid glycoprotein (AGP); conditions: preclinical; ref Boehringer Ingelheim, data on file; cited from earlier work
[12] = test system: patients with advanced solid tumors; assay: phase I safety: adverse events

CC(=O)NCC(=O)N1[C@@H]2CC[C@H]1c1ccc(Nc3ncc(C(F)(F)F)c(NC4CCC4)n3)cc12 [PF-03814735]
antitumor activity [1]: limited antitumor activity

COc1cc(Nc2ncc3c(n2)-c2ccc(Cl)cc2C(c2c(F)cccc2OC)=NC3)ccc1C(=O)O [alisertib]
clinical activity ([1]; phase II study, preliminary evidence): durable disease control in multiple cancer types

O=C(Nc1c[nH]nc1-c1nc2ccc(CN3CCOCC3)cc2[nH]1)NC1CC1 [AT9283]
antitumor activity [1]: limited antitumor activity

CO[C@@H](C(=O)N1Cc2n[nH]c(NC(=O)c3ccc(N4CCN(C)CC4)cc3)c2C1)c1ccccc1 [danusertib]
clinical activity ([1]; advanced hematological malignancies): promising clinical activity
clinical activity ([1]; phase I/II studies in advanced solid tumors): limited activity

Nc1ccn([C@@H]2O[C@H](CO)[C@@H](O)[C@@H]2O)c(=O)n1 [LDAC, cytosine arabinoside]
complete response rate [2]: 11.5%
febrile neutropenia [2]: 19%
stomatitis [2]: 15%

O=C(O)c1ccc(Nc2ncc3c(n2)-c2ccc(Cl)cc2C(c2c(F)cccc2F)=NC3)cc1 [MLN8054]
dose-limiting toxicities [3]: DLTs of liver enzyme elevations were observed

CCN(CCCOc1ccc2c(Nc3cc(CC(=O)Nc4cccc(F)c4)n[nH]3)ncnc2c1)CCOP(=O)(O)O [barasertib]
response rate ([2]; in combination with low-dose cytosine arabinoside (LDAC), AML): 45%
hematological response rate ([2]; monotherapy, phase I/II trials, AML): 19–25%
complete response rate [2]: 35.4%
febrile neutropenia [2]: 67%
stomatitis [2]: 71%
clinical activity ([1]; advanced solid tumors): limited activity in solid tumors

CC(C)NC(=O)[C@H]1CCC[C@H]1Nc1nc(Nc2ccc(C(=O)N(C)C3CCN(C)CC3)cc2)ncc1C(F)(F)F [BI 811283]
Patients with DLT ([4]; schedule A, 5 mg, n 3, first cycle): 0
Patients with DLT ([4]; schedule A, 10 mg, n 7, first cycle): 1
Patients with DLT ([4]; schedule A, 13.5 mg, n 3, first cycle): 0
Patients with DLT ([4]; schedule A, 18 mg, n 3, first cycle): 0
Patients with DLT ([4]; schedule A, 24 mg, n 4, first cycle): 0
Patients with DLT ([4]; schedule A, 32 mg, n 3, first cycle): 0
Patients with DLT ([4]; schedule A, 43 mg, n 5, first cycle): 0
Patients with DLT ([4]; schedule A, 58 mg, n 3, first cycle): 0
Patients with DLT ([4]; schedule A, 78 mg, n 7, first cycle): 1
Patients with DLT ([4]; schedule A, 105 mg, n 6, first cycle): 1
Patients with DLT ([4]; schedule A, 125 mg (MTD), n 16 incl. expansion cohort, first cycle): 1
Patients with DLT ([4]; schedule A, 140 mg, n 3, first cycle): 2
maximum tolerated dose (MTD) ([4]; schedule A: 24-h infusion Days 1 and 15 of a 4-week cycle): 125 mg
Patients with DLT ([4]; schedule B, 13.5 mg, n 3, first cycle): 0
Patients with DLT ([4]; schedule B, 18 mg, n 3, first cycle): 0
Patients with DLT ([4]; schedule B, 24 mg, n 3, first cycle): 0
Patients with DLT ([4]; schedule B, 32 mg, n 4, first cycle): 0
Patients with DLT ([4]; schedule B, 43 mg, n 3, first cycle): 0
Patients with DLT ([4]; schedule B, 58 mg, n 3, first cycle): 0
Patients with DLT ([4]; schedule B, 78 mg, n 3, first cycle): 0
Patients with retrospectively identified potential DLT ([4]; schedule B, 105 mg, n 6): 2
Patients with DLT ([4]; schedule B, 105 mg, n 6, first cycle): 1^c
Patients with retrospectively identified potential DLT ([4]; schedule B, 125 mg, n 3): 1
Patients with DLT ([4]; schedule B, 125 mg, n 3, first cycle): 0^c
Patients with DLT ([4]; schedule B, 150 mg, n 3, first cycle): 0
Patients with retrospectively identified potential DLT ([4]; schedule B, 180 mg, n 3): 1
Patients with DLT ([4]; schedule B, 180 mg, n 3, first cycle): 0^c
Patients with DLT ([4]; schedule B, 230 mg, second cohort n 3 (after 300 mg), first cycle): 0
Patients with DLT ([4]; schedule B, 270 mg, n 5, first cycle): 2
Patients with DLT ([4]; schedule B, 300 mg, n 3, first cycle): 2
maximum tolerated dose (MTD) ([4]; schedule B: 24-h infusion Day 1 of a 3-week cycle): 230 mg
exposure to total BI 811283 (bound and unbound) in patients with higher AGP plasma concentrations ([5]; human, in vivo): trend toward increased exposure
time to maximum plasma concentration after start of infusion ([5]; human, in vivo, iv): 20 to 24 h
Cmax and AUC0–∞ versus dose ([5]; in vivo): increased in a dose-dependent manner
fraction excreted in urine ([5]; in vivo): 4 to 12 % of the administered dose
time after end of infusion in which most of the compound was eliminated ([5]; in vivo): ≤ 6 h
mean terminal half-life ([5]; schedule A): 11.4 to 30.5 h
mean terminal half-life ([5]; schedule B): 10.1 to 27.0 h
level of caspase-cleaved CK-18 in plasma after infusion [6]: no consistent trend
best overall response SD, share of patients (advanced solid tumors; both treatment schedules): approximately 30%
objective response (advanced solid tumors; either treatment schedule): No patients
drug-related Alopecia, grade All [7]: 11 (17.5) n (%)
drug-related Fatigue, grade ≥3 [7]: 1 (1.7) n (%)
drug-related Nausea, grade ≥3 [7]: 1 (1.6) n (%)
drug-related alopecia, patients [7]: 19.8%
drug-related decreased appetite, patients [7]: 14.9%
drug-related diarrhea, patients [7]: 16.5%
drug-related fatigue, patients [7]: 31.4%
drug-related leukopenia, patients [7]: 28.9%
drug-related nausea, patients [7]: 24.0%
drug-related neutropenia, patients [7]: 33.1%
time of treatment until pHH3 was reduced [8]: ≤ 1 h
polyploidy, share of cells (tumor cell lines): up to 80%
pHH3 in xenograft models ([9]; marker of Aurora B kinase inhibition): decrease in pHH3
effect on tumor growth in xenograft models ([9]; tumor regression in some cases): dose-dependent inhibition of tumor growth
antitumor activity of weekly and 2-weekly 24-h continuous infusion [10]: similarly strong antitumor activity
protein binding [11]: dependent on the plasma concentrations of alpha-1-acid glycoprotein (AGP)
deaths considered related to the study treatment ([12]; 22 patients with fatal AEs): None
drug-related Alopecia, grade All ([12]; Schedule B, Total (N = 58)): 12 (20.7) n (%)
patients with SAEs regarded as drug related ([12]; all patients): Thirteen
patients with fatal AEs ([12]; all patients, n = 22): 18.2%
patients with serious AEs (SAEs) ([12]; all patients, n = 61): 50.4%
drug-related SAE febrile neutropenia ([12]; all patients, most common drug-related SAE): seven
patients with SAEs regarded as drug related ([12]; schedule A, n = 3): 4.8%
patients with fatal AEs ([12]; schedule A, n = 10): 15.9%
patients with serious AEs (SAEs) ([12]; schedule A, n = 33): 52.4%
patients with SAEs regarded as drug related ([12]; schedule B, n = 10): 17.2%
patients with fatal AEs ([12]; schedule B, n = 12): 20.7%
patients with serious AEs (SAEs) ([12]; schedule B, n = 28): 48.3%
